# Measurements reported in ChEMBL document CHEMBL5647697, “Akt inhibition synergizes with polycomb repressive complex 2 inhibition in the treatment of multiple myeloma” (2019).
# Calls of active or inactive are those of the source. No cut-off for these calls is given here.
# Columns and labels:
# MM1.S [1] = assay: Synergistic activity against human MM.1S cells assessed as combination index […] at 0.125 uM incubated for 48 hrs by […]; assay type: functional
# How it was run: (§1)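 Cells were exposed to the EZH2/EZH1 inhibitor (UNC1999 or GSK126) for 72 h in total, with the Akt inhibitor added for the last 48 h. Viability was read by MTS assay relative to untreated control cells, in triplicate. The combination index for each dose pair came from isobologram analysis.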
# MM1.S [2] = assay: Upregulation of EZH1 protein expression in human MM1.S cells at 0.03 to 3 micromol/L after 48 hrs by Western blot analysis; assay type: functional, cell-based; conditions: dose 0.03-3 µmol/L
# How it was run: (§2)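 MM.1S and H929 cells were treated with graded TAS-117 for 48 h. EZH1 was detected by immunoblot and quantified relative to the GAPDH loading control.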
# MM1.S [3] = assay: Upregulation of FOXO3 in human MM1.S cells assessed as enhanced nuclear accumulation at 0.5 micromol/L after 24 hrs by immunofluorescence staining; assay type: functional, cell-based; conditions: dose 0.5 µmol/L
# How it was run: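 MM.1S and H929 cells were treated with or without 0.5 μmol/L TAS-117 for 24 h. Cells were immunostained with anti-FOXO3. Jurkat cells served as positive control and cells without primary antibody as negative control. Read-out was the average fluorescence intensity of the nuclear FOXO3 fraction versus untreated cells.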
# MM1.S [4] = assay: Synergistic activity against human MM.1S cells assessed as combination index […] in presence of 1.25 uM UNC1999 […] at 0.25 uM incubated for 48 hrs by MTT assay; assay type: functional; how it was run: as §1
# OPM-2/BTZ [5] = assay: Synergistic activity against human OPM-2/BTZ cells assessed as combination index preincubated in presence of 1.25 uM GSK126 for 72 hrs followed by compound addition at 0.5 uM incubated for 48 hrs by MTT assay; assay type: functional
# NCI-H929 [6] = assay: Induction of apoptosis in human NCI-H929 cells assessed as necrotic cells at 5 micromol/L incubated for 48 hrs by annexin V/PI staining based flow cytometry (reference value: 2.61%); assay type: functional; conditions: dose 5 µmol/L, at 5 µM
# MM1.S [7] = assay: Synergistic activity against human MM.1S cells assessed as combination index […] at 0.25 uM incubated for 48 hrs by MTT assay; assay type: functional; how it was run: as §1
# NCI-H929 [8] = assay: Upregulation of FOXO3 […] expression in human NCI-H929 cells assessed as enhanced nuclear accumulation at 1 micromol/L after 24 hrs by immunofluorescence staining; assay type: functional, cell-based; conditions: dose 1.0 µmol/L
# NCI-H929 [9] = assay: Induction of apoptosis in human NCI-H929 cells assessed as early apoptotic cells at 2 micromol/L incubated for 12 hrs by annexin V/PI staining based flow cytometry (reference value: 0.37%); assay type: functional; conditions: dose 2 µmol/L, at 2 µM
# NCI-H929 [10] = assay: Synergistic activity against human NCI-H929 cells assessed as combination index […] in presence of 2.5 uM UNC1999 […] at 0.125 uM incubated for 48 hrs by […]; assay type: functional; how it was run: as §1
# MM1.S [11] = assay: Synergistic activity against human MM.1S cells assessed as combination index preincubated in presence of 1.25 uM GSK126 […] at 0.25 uM incubated for 48 hrs by […]; assay type: functional; how it was run: as §1
# MM1.S [12] = assay: Induction of apoptosis in human MM1.S cells assessed as live cells at 2 micromol/L incubated for 12 hrs by annexin V/PI staining based flow cytometry (reference value: 88.2%); assay type: functional; conditions: dose 2 µmol/L, at 2 µM
# MM1.S [13] = assay: Synergistic activity against human MM.1S cells assessed as combination index […] in presence of 1.25 uM UNC1999 […] at 0.5 uM incubated for 48 hrs by […] assay; assay type: functional; how it was run: as §1
# OPM-2 [14] = assay: Synergistic activity against human OPM-2 cells assessed as combination index preincubated in presence of 2.5 uM UNC1999 for 72 hrs followed by compound addition at 1.25 uM incubated for 48 hrs by MTT assay; assay type: functional
# NCI-H929 [15] = assay: Upregulation of EZH1 protein expression in human NCI-H929 cells at 0.03 to 3 micromol/L after 48 hrs by Western blot analysis; assay type: functional, cell-based; conditions: dose 0.03-3 µmol/L; how it was run: as §2
# MM1.S [16] = assay: Downregulation of CDK1 protein expression in human MM1.S cells incubated at 0.3 to 3 micromol/L for 48 hrs by Western blot analysis; assay type: functional, cell-based; conditions: dose 0.3-3 µmol/L
# How it was run: (§3)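 MM.1S and H929 cells given TAS-117 at the indicated doses for 48 h. Protein levels assessed by immunoblot.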
# OPM-2/BTZ [17] = assay: Synergistic activity against human OPM-2/BTZ cells assessed as combination index preincubated in presence of 1.25 uM UNC1999 for 72 hrs followed by compound addition at 0.5 uM incubated for 48 hrs by MTT assay; assay type: functional
# NCI-H929 [18] = assay: Synergistic activity against human NCI-H929 cells assessed as combination index […] compound addition at 0.25 uM incubated for 48 hrs by […]; assay type: functional; how it was run: as §1
# MM1.S [19] = assay: Induction of apoptosis in human MM1.S cells assessed as late apoptotic cells preincubated in presence of 5 micromol/L UNC1999 for 48 hrs followed by compound addition at 2 micromol/L incubated for 12 hrs by annexin V/PI staining based flow cytometry (reference value: 3.6%); assay type: functional; conditions: dose 2 µmol/L, at 2 µM
# MM1.S [20] = assay: Synergistic activity against human MM.1S cells assessed as combination index […] in presence of 2.5 uM UNC1999 […] at 0.5 uM incubated for 48 hrs by […]; assay type: functional; how it was run: as §1
# MM1.S [21] = assay: Downregulation of phospho-Rb protein expression in human MM1.S cells incubated at 0.3 to 3 micromol/L for 48 hrs by Western blot analysis; assay type: functional, cell-based; conditions: dose 0.3-3 µmol/L; how it was run: as §3
# OPM-2/BTZ [22] = assay: Downregulation of cyclin D1 protein expression in human OPM-2/BTZ cells incubated at 0.3 to 3 micromol/L for 48 hrs by Western blot analysis; assay type: functional, cell-based; conditions: dose 0.3-3 µmol/L
# MM1.S [23] = assay: Synergistic activity against human MM.1S cells assessed as combination index […] at 0.125 uM incubated for 48 hrs MTT assay; assay type: functional; how it was run: as §1
# NCI-H929 [24] = assay: Downregulation of CDK2 protein expression in human NCI-H929 cells incubated at 0.3 to 3 micromol/L for 48 hrs by Western blot analysis; assay type: functional, cell-based; conditions: dose 0.3-3 µmol/L; how it was run: as §3
# MM1.S [25] = assay: Downregulation of H3K27me3 levels in human MM1.S cells […] at 0.3 micromol/L after 48 hrs by Western blot analysis relative to control; assay type: functional, cell-based; conditions: dose 0.3 µmol/L
# How it was run: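 MM.1S cells transduced with lentiviral shRNA against EZH1 or luciferase, then treated with TAS-117 at the indicated doses for 48 h. H3K27me3 immunoblot with H3 as loading control.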
# MM1.S [26] = assay: Downregulation of E2F1 protein expression in human MM1.S cells incubated at 0.3 to 3 micromol/L for 48 hrs by Western blot analysis; assay type: functional, cell-based; conditions: dose 0.3-3 µmol/L; how it was run: as §3
# OPM-2 [27] = assay: Effects on EZH2 mRNA expression in human OPM-2 cells at 3 micromol/L incubated for last 24 hrs by qRT-PCR analysis; assay type: functional, cell-based; conditions: dose 3.0 µmol/L
# NCI-H929 [28] = assay: Induction of apoptosis in human NCI-H929 cells assessed as viable cells preincubated in presence of 5 micromol/L UNC1999 for 48 hrs followed by compound addition at 2 micromol/L incubated for 12 hrs by annexin V/PI staining based flow cytometry (reference value: 95.6%); assay type: functional; conditions: dose 2 µmol/L, at 2 µM
# NCI-H929 [29] = assay: Induction of apoptosis in human NCI-H929 cells assessed as early apoptotic cells at 5 micromol/L incubated for 48 hrs by annexin V/PI staining based flow cytometry (reference value: 0.37%); assay type: functional; conditions: dose 5 µmol/L, at 5 µM
smiles,measurement,setting,value
C[C@]1(O)C[C@@](N)(c2ccc(-c3nc4n(c3-c3ccccc3)COc3ccncc3-4)cc2)C1 [PIFUSERTIB],CI,MM1.S [1],0.27
same,Activity,MM1.S [2],Active
same,Activity,MM1.S [3],Active
same,CI,MM1.S [4],0.251
same,CI,OPM-2/BTZ [5],0.624
same,Activity,NCI-H929 [6],0.84%
same,CI,MM1.S [7],0.307
same,Activity,NCI-H929 [8],Active
same,Activity,NCI-H929 [9],4.49%
same,CI,NCI-H929 [10],0.783
same,CI,MM1.S [11],0.954
same,Activity,MM1.S [12],85.7%
same,CI,MM1.S [13],0.357
same,CI,OPM-2 [14],2.53
same,Activity,NCI-H929 [15],Active
same,Activity,MM1.S [16],Active
same,CI,OPM-2/BTZ [17],0.74
same,CI,NCI-H929 [18],7.428
same,Activity,MM1.S [19],25.3%
same,CI,MM1.S [20],0.277
same,Activity,MM1.S [21],Active
same,Activity,OPM-2/BTZ [22],Active
same,CI,MM1.S [23],0.253
same,Activity,NCI-H929 [24],Active
same,Activity,MM1.S [25],Active
same,Activity,MM1.S [26],Active
same,Activity,OPM-2 [27],inactive
same,Activity,NCI-H929 [28],70.4%
same,Activity,NCI-H929 [29],9.69%
